From PubChem
Apaf-1 inh: inhibitors of human Apaf-1 apoptosome, primary screen, biochemical, DEVD-Rh110 fluorescence, uHTS; Apoptotic protease-activating factor 1 (Homo sapiens), O14727; reconstituted apoptosome caspase-3 activity; inhibition, % at 20 µM; actives 0.71% (n = 330,000); AID 489030, 2010; active = inhibition of at least 40% at 20 µM;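 note: plate controls were DMSO wells for no effect and DEVD-CHO caspase inhibitor wells for full effect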
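Material: reconstituted apoptosome with Apaf-1, cytochrome c, caspase-9, procaspase-3, dATP. Technique: Rh110 fluorescence intensity. Buffer or medium: pH 7.5 Hepes buffer with CHAPS, BSA, DTT. Times: 30 min plus 50 min, RT.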
SENP6 block: SENP6 protease inhibitors, primary screen, biochemical, luminescence, uHTS | Sentrin-specific protease 6 (Homo sapiens), Q9GZR1 | Recombinant SENP6 catalytic domain, aminoluciferin luminescence | inhibition, % at 10 µM | actives 1.8% (n = 330,000);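 active = inhibition above about 50% at the single tested dose, limit read from the data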;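 note: plate controls were DMSO wells with enzyme for no effect and DMSO wells lacking enzyme for full effect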
Target sequence (Q9GZR1 628-1112 limits assumed): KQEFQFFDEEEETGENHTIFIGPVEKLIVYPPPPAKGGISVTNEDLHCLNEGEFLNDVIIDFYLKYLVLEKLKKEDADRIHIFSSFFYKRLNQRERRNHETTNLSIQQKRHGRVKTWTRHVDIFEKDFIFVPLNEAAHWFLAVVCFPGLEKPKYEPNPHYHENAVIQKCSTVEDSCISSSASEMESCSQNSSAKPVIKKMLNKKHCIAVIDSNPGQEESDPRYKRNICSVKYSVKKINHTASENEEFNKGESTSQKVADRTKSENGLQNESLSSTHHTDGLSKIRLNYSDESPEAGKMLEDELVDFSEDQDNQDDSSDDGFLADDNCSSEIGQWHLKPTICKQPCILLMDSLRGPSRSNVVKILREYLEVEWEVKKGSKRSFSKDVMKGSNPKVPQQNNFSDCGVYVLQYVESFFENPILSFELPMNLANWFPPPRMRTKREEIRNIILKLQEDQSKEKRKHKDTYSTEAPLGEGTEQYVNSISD
SENP7 block: SENP7 protease inhibitors, primary screen, biochemical, luminescence, uHTS. Sentrin-specific protease 7 (Homo sapiens), Q9BQF6. recombinant SENP7, Z-RLRGG-aminoluciferin luminescence, 40 min. inhibition, % at 5 µM. actives 1.5% (n = 330,000). AID 434973, 2010;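 active = inhibition above about 50% at the single test dose, limit read from the data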;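 note: plate controls were DMSO with enzyme for no effect and no enzyme buffer wells for full effect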
SENP8 block-1: SENP8 protease inhibitors, primary screen, biochemical, luminescence; inhibition, % at 10 µM; actives 1.2% (n = 330,000); purified SENP8, Z-RLRGG-aminoluciferin cleavage; Sentrin-specific protease 8 (Homo sapiens), Q96LD8; in the data active = inhibition above about 50%
SENP8 block-2: human SENP8 protease inhibitors, primary screen, biochemical, fluorescence, Nedd8 protein substrate, uHTS | Sentrin-specific protease 8 (Homo sapiens), Q96LD8 | recombinant SENP8 | inhibition, % at 20 µM | actives 0.64% (n = 360,000) | AID 602440, 2012; in the data active = inhibition mostly above about 40%, no sharp cut-off; inactive = mostly below about 27%
UBC13 inh: UBC13 polyubiquitin chain formation inhibitors, primary screen, biochemical, TR-FRET, uHTS; inhibition, % at 20 µM; actives 0.47% (n = 330,000); in the data active = inhibition above about 45%, passing the limit was not always enough
Target sequence (P61088 whole entry, looked up): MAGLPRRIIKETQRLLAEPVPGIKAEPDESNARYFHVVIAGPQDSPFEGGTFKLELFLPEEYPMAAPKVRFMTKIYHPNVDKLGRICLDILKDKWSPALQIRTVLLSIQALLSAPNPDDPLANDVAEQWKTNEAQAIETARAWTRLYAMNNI
SENP8 conf: SENP8 protease inhibitors, retest, confirmation, biochemical, luminescence, single concentration; actives 40% (n = 6,200); Recombinant SENP8, Z-RLRGG-aminoluciferin luminescence, 60 min; inhibition, % at 12.5 µM; shares compounds with SENP7 block; AID 488912, 2010;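 active = mean inhibition across replicates above about 50%, limit read from the data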
SENP6 conf: SENP6 protease inhibitors, confirmation, biochemical, luminescence, single concentration | shares compounds with SENP7 block | inhibition, % at 12.5 µM | actives 58% (n = 6,200) | recombinant SENP6, Z-RLRGG-aminoluciferin luminescence | AID 488915, 2010
SENP7 conf: SENP7 protease inhibitors, retest, confirmation, biochemical, luminescence, single concentration; shares compounds with SENP7 block; recombinant SENP7, Z-RLRGG-aminoluciferin luminescence, 40 min; inhibition, % at 12.5 µM; actives 69% (n = 6,200); AID 488917, 2010
Casp3 SENP sel: caspase-3 protease inhibitors, confirmation, selectivity assay for SENP inhibitor project, biochemical, single concentration; actives 60% (n = 6,200); purified caspase-3, Z-DEVD-aminoluciferin luminescence, 60 min; shares compounds with SENP7 block; inhibition, % at 12.5 µM;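 active = mean inhibition above about 50%, limit read from the data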;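 note: plate controls were enzyme with DMSO for no effect and wells without caspase-3 for full effect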
SENP luc ctr: counter-screen for SENP inhibitors: luminescence interference; shares compounds with SENP7 block; Pre-incubated SENP8/Z-RLRGG-aminoluciferin, luciferase luminescence interference; inhibition, % at 12.5 µM; actives 39% (n = 6,200); AID 488919;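 active = mean inhibition above about 50% when retested at one dose, limit read from the data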;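 note: plate controls were DMSO wells with completed reaction for no effect and substrate without enzyme for full effect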
Numbers without * were called inactive; x = not tested or not shown. Only some compounds are listed: those with a hit (about 3.1% of all), similar ones and a draw of the others.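 Rule for the calls, unless noted: active = mean inhibition above about 50% in the one-dose retest (limit read from the data); inactive = the rest.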

SMILES | Apaf-1 inh | SENP6 block | SENP7 block | SENP8 block-1 | SENP8 block-2 | UBC13 inh | SENP8 conf | SENP6 conf | SENP7 conf | Casp3 SENP sel | SENP luc ctr
COc1cc(F)ccc1-c1csc(C(C)(NC(C)=O)c2ccccc2)n1 (stereo not drawn) | x | x | x | x | 20.7 | x | x | x | x | x | x
COC(=O)c1ccc(C(=O)N=c2sccn2C)cc1 | -5.2 | 55.3* | 51.9* | 35.4 | -22.4 | 3.7 | 46.1 | 44.0 | 76.4* | 78.0* | 6.8
N#Cc1c(C(F)(F)F)cc(-c2ccc(Cl)cc2)[nH]c1=O | 10.4 | 51.5* | 22.9 | 68.8* | -313.1 | -5.9 | -25.5 | 12.8 | 38.9 | 15.6 | 40.8
CC(C)(C)S(=O)(=O)/C(C#N)=C/c1cccn1S(=O)(=O)c1ccccc1 | x | x | x | x | 16.4 | x | x | x | x | x | x
COc1ccc(C(CC(=O)c2ccc(O)cc2)S(=O)(=O)c2ccc(C)cc2)cc1 (stereo not drawn) | -63.9 | 49.7 | 55.2* | 27.6 | 4.8 | 3.1 | 52.0* | 22.3 | 69.3* | 18.3 | 58.3*
Cc1ccc(O)c(NC(=O)c2noc3c2CCc2ccccc2-3)c1 | -5.4 | 6.6 | 66.1* | 16.1 | 1.5 | 7.0 | -31.1 | -16.6 | -4.9 | 0.1 | -8.2
Oc1nc(Nc2ccccc2)sc1/C=C1\C=Nc2ccccc21 | 2.3 | 64.2* | 50.8* | 34.4 | -32.7 | -4.0 | 13.3 | 34.2 | 55.1* | 14.8 | 5.2
COC(=O)C1=C(C)N(Cc2ccccc2)C(=NCCCCO)N[C@H]1c1cccc(C(F)(F)F)c1 | 34.4 | -4.6 | -4.4 | -6.1 | -14.9 | 34.2 | x | x | x | x | x
COc1ccccc1-n1c(=O)oc2ccc(Cl)cc2c1=O | -10.6 | 53.0* | 12.1 | 39.8 | 4.1 | 9.0 | 52.8* | 50.2* | 55.4* | 30.4 | 5.0
COc1ccc(C(NC(=O)C2CCN(CCOc3ccc(Cl)cc3)CC2)c2cccs2)cc1 (stereo not drawn) | x | x | x | x | 16.2 | x | x | x | x | x | x
Cc1cccn2cc(-c3ccc(Cl)cc3)nc12 | 7.0 | 94.6* | 91.3* | 88.5* | -289.5 | 15.0 | 94.8* | 95.6* | 101.4* | 92.0* | 54.3*
O=C(OCc1cc(=O)n2ccsc2n1)c1ccc(O)cc1O | -13.2 | 63.6* | 39.4 | 47.2 | -78.4 | -4.7 | 55.1* | 48.8 | 79.4* | 76.0* | 61.3*
Cc1nc(C)c(-c2csc(Nc3ccccn3)n2)s1 | 15.7 | 74.1* | 54.1* | 61.4* | -17.3 | -5.0 | 37.1 | 65.0* | 87.9* | 46.2 | 67.5*
CN(CC(=O)Nc1cccc(F)c1)CC(=O)Nc1ccccc1[N+](=O)[O-] | -3.3 | 13.5 | -2.5 | -1.7 | 10.4 | -15.4 | x | x | x | x | x
Cc1ccc(OCc2nc3ccccc3n2C(C)C(=O)Nc2c(C)cccc2C)cc1 (stereo not drawn) | x | x | x | x | 1.5 | x | x | x | x | x | x
COc1ccc(C2=Nc3ccccc3NC(=O)C2N(C(=O)c2ccnc3ccccc23)c2ccccc2)cc1 (stereo not drawn) | x | x | x | x | -37.0 | x | x | x | x | x | x
N#Cc1c(C(F)(F)F)cc(-c2cccc(Cl)c2)[nH]c1=O | 15.0 | 73.6* | 3.6 | 78.4* | -268.4 | 3.2 | 90.9* | 91.1* | 95.5* | 74.5* | 88.7*
O=C(COC(=O)c1cccnc1Cl)c1ccc(Cl)s1 | 12.7 | 55.9* | 76.3* | 41.6 | 10.8 | -5.9 | 67.0* | 62.9* | 87.5* | 79.9* | 76.0*
CC1NC(=O)c2cc3ccccc3cc2-n2c1nc1cc(Cl)ccc1c2=O (stereo not drawn) | x | x | x | x | -85.3 | x | x | x | x | x | x
COc1ccc(C(=O)Nc2ccc(C(=O)Nc3cccc(C)c3)cc2)cc1 | -10.4 | 7.6 | 0.3 | 0.4 | 5.5 | 5.1 | x | x | x | x | x
CCc1nnc(NC(=O)c2cc(-c3ccccc3)nn2-c2ccccc2)s1 | 7.9 | -19.2 | 99.3* | -0.4 | 3.4 | -3.1 | -19.8 | -12.0 | -15.4 | 0.7 | -6.6
Nc1ccccc1Sc1nc2ccccc2[nH]1 | -1.3 | 61.2* | 22.5 | 57.2* | -5.5 | -13.6 | 60.8* | 57.7* | 84.1* | 85.7* | 71.6*
O=c1oc(CCCO)cc2ccc(/C=C/c3cccc([N+](=O)[O-])c3)cc12 | -10.1 | 21.5 | 61.2* | 1.9 | -24.1 | -23.1 | 7.9 | 16.8 | 30.5 | 29.5 | 4.0
C=CCNc1ncnc2c1[nH]c1ccc(C)cc12 | 1.5 | 5.4 | -11.5 | -10.5 | -261.6 | 7.7 | x | x | x | x | x
COc1ccccc1C(=O)Nc1ccc2c(c1)CCCN2C(=O)c1cccs1 | 13.9 | 54.0* | 54.8* | 46.8 | 2.8 | -3.5 | 66.3* | 63.9* | 83.7* | 64.7* | 58.1*
SMILES | Apaf-1 inh | SENP6 block | SENP7 block | SENP8 block-1 | SENP8 block-2 | UBC13 inh | SENP8 conf | SENP6 conf | SENP7 conf | Casp3 SENP sel | SENP luc ctr
Brc1ccc(/C=N/Nc2nc3ccccc3o2)cc1 | 7.9 | 22.9 | 55.4* | 8.8 | -32.7 | 5.0 | 21.6 | 17.7 | 32.4 | 25.9 | 41.3
CCC(c1nc2ccccc2[nH]1)n1c(=O)c(-c2ccccc2)nc2ccccc21 (stereo not drawn) | x | x | x | x | -212.5 | x | x | x | x | x | x
CCOC(=O)Cc1nc2ccccc2[nH]1 | -4.0 | -11.6 | -2.0 | -6.3 | -25.3 | 11.9 | x | x | x | x | x
COc1cccc(N2CC(C(=O)Nc3nnc(SCC(=O)Nc4ccc(NC(C)=O)cc4)s3)CC2=O)c1 (stereo not drawn) | -10.2 | 0.0 | -1.0 | 1.8 | 7.6 | -5.2 | x | x | x | x | x
FC(F)(F)c1cccc(-c2nc3nc(Cl)c(Cl)nc3[nH]2)c1 | 8.3 | 95.1* | 91.5* | 93.4* | -264.2 | -9.6 | 96.6* | 97.7* | 101.7* | 91.8* | 86.8*
COc1ccc(-n2nnnc2SCC(=O)Nc2nnc(C)s2)cc1OC | -21.7 | -0.5 | 94.8* | -4.4 | 4.4 | -5.5 | -23.6 | -16.1 | -6.9 | -7.7 | -4.6
N#CC(=C1C=C(Br)C(=NO)C=C1Cl)c1cccc2ccccc12 | x | x | x | x | 17.1 | x | x | x | x | x | x
Cc1ccc(C(=O)Nc2nc3ccc(S(C)(=O)=O)cc3s2)o1 | 3.5 | -15.2 | 59.9* | 32.8 | -234.7 | 14.3 | 56.5* | 54.3* | 84.5* | 85.9* | 64.3*
